Assay results from ChEMBL document CHEMBL1157526, “Development of novel beta-amyloid probes based on 3,5-diphenyl-1,2,4-oxadiazole” (Bioorg Med Chem, 2008).
Blank lines part the entries; values can stand above or below the molecule they belong to.

Key:
[1] = Displacement of [125I]IMPY from amyloid beta (1-42) aggregates
In short: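 Synthetic Aβ(1–42) dissolved at 0.25 mg/mL in 10 mM sodium phosphate, 1 mM EDTA, pH 7.4, aggregated 42 h at 37 °C with gentle constant shaking. Competition against [125I]IMPY (2200 Ci/mmol, >95% radiochemical purity). Filter-bound radioactivity gamma-counted, specific binding under 15% of total. IC50 from displacement curves, Ki by Cheng-Prusoff. Mean ± SEM of 3–6 independent experiments.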

Intestine [2] = assay: Biodistribution in ddY mouse intestine at 0.5 uCi, iv after 10 mins; format: ADME, organism-based; settings: in vivo
In short: (§1)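 Normal male-unspecified ddY mice (5-week-old, 22–25 g) given radioiodinated ligand by tail-vein injection, killed at set times post-injection. Organs removed and weighed, radioactivity counted in a gamma counter. Expressed as % injected dose per gram, stomach as % injected dose per organ. Mean (s.d.) of 3–5 animals per time point.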

Brain [3] = assay: Biodistribution in ddY mouse brain at 0.5 uCi, iv after 2 mins; format: ADME, organism-based; settings: in vivo; in short: as §1
Stomach [4] = assay: Biodistribution in ddY mouse stomach at 0.5 uCi, iv after 60 mins; format: ADME, organism-based; settings: in vivo, 1 h; in short: as §1
Spleen [5] = assay: Biodistribution in ddY mouse spleen at 0.5 uCi, iv after 10 mins; format: ADME, organism-based; settings: in vivo; in short: as §1
Kidney [6] = assay: Biodistribution in ddY mouse kidney at 0.5 uCi, iv after 10 mins; format: ADME, organism-based; settings: in vivo; in short: as §1
Stomach [7] = assay: Biodistribution in ddY mouse stomach at 0.5 uCi, iv after 30 mins; format: ADME, organism-based; settings: in vivo, 0.5 h; in short: as §1
Spleen [8] = assay: Biodistribution in ddY mouse spleen at 0.5 uCi, iv after 2 mins; format: ADME, organism-based; settings: in vivo; in short: as §1
Intestine [9] = assay: Biodistribution in ddY mouse intestine at 0.5 uCi, iv after 60 mins; format: ADME, organism-based; settings: in vivo, 1 h; in short: as §1
Heart [10] = assay: Biodistribution in ddY mouse heart at 0.5 uCi, iv after 2 mins; format: ADME, organism-based; settings: in vivo; in short: as §1
Intestine [11] = assay: Biodistribution in ddY mouse intestine at 0.5 uCi, iv after 2 mins; format: ADME, organism-based; settings: in vivo; in short: as §1
Pancreas [12] = assay: Biodistribution in ddY mouse pancreas at 0.5 uCi, iv after 10 mins; format: ADME, organism-based; settings: in vivo; in short: as §1
Heart [13] = assay: Biodistribution in ddY mouse heart at 0.5 uCi, iv after 60 mins; format: ADME, organism-based; settings: in vivo, 1 h; in short: as §1
Blood [14] = assay: Biodistribution in ddY mouse blood at 0.5 uCi, iv after 60 mins; format: ADME, organism-based; settings: in vivo, 1 h; in short: as §1
Blood [15] = assay: Biodistribution in ddY mouse blood at 0.5 uCi, iv after 30 mins; format: ADME, organism-based; settings: in vivo, 0.5 h; in short: as §1
Pancreas [16] = assay: Biodistribution in ddY mouse pancreas at 0.5 uCi, iv after 30 mins; format: ADME, organism-based; settings: in vivo, 0.5 h; in short: as §1
Kidney [17] = assay: Biodistribution in ddY mouse kidney at 0.5 uCi, iv after 2 mins; format: ADME, organism-based; settings: in vivo; in short: as §1
Blood [18] = assay: Biodistribution in ddY mouse blood at 0.5 uCi, iv after 2 mins; format: ADME, organism-based; settings: in vivo; in short: as §1
Pancreas [19] = assay: Biodistribution in ddY mouse pancreas at 0.5 uCi, iv after 60 mins; format: ADME, organism-based; settings: in vivo, 1 h; in short: as §1
Liver [20] = assay: Biodistribution in ddY mouse liver at 0.5 uCi, iv after 10 mins; format: ADME, organism-based; settings: in vivo; in short: as §1
Brain [21] = assay: Biodistribution in ddY mouse brain at 0.5 uCi, iv after 30 mins; format: ADME, organism-based; settings: in vivo, 0.5 h; in short: as §1
Blood [22] = assay: Biodistribution in ddY mouse blood at 0.5 uCi, iv after 10 mins; format: ADME, organism-based; settings: in vivo; in short: as §1
Pancreas [23] = assay: Biodistribution in ddY mouse pancreas at 0.5 uCi, iv after 2 mins; format: ADME, organism-based; settings: in vivo; in short: as §1
Stomach [24] = assay: Biodistribution in ddY mouse stomach at 0.5 uCi, iv after 2 mins; format: ADME, organism-based; settings: in vivo; in short: as §1
Liver [25] = assay: Biodistribution in ddY mouse liver at 0.5 uCi, iv after 2 mins; format: ADME, organism-based; settings: in vivo; in short: as §1
Heart [26] = assay: Biodistribution in ddY mouse heart at 0.5 uCi, iv after 30 mins; format: ADME, organism-based; settings: in vivo, 0.5 h; in short: as §1
Spleen [27] = assay: Biodistribution in ddY mouse spleen at 0.5 uCi, iv after 30 mins; format: ADME, organism-based; settings: in vivo, 0.5 h; in short: as §1
Heart [28] = assay: Biodistribution in ddY mouse heart at 0.5 uCi, iv after 10 mins; format: ADME, organism-based; settings: in vivo; in short: as §1
Kidney [29] = assay: Biodistribution in ddY mouse kidney at 0.5 uCi, iv after 60 mins; format: ADME, organism-based; settings: in vivo, 1 h; in short: as §1
Kidney [30] = assay: Biodistribution in ddY mouse kidney at 0.5 uCi, iv after 30 mins; format: ADME, organism-based; settings: in vivo, 0.5 h; in short: as §1
Brain [31] = assay: Biodistribution in ddY mouse brain at 0.5 uCi, iv after 60 mins; format: ADME, organism-based; settings: in vivo, 1 h; in short: as §1
Spleen [32] = assay: Biodistribution in ddY mouse spleen at 0.5 uCi, iv after 60 mins; format: ADME, organism-based; settings: in vivo, 1 h; in short: as §1
Brain [33] = assay: Biodistribution in ddY mouse brain at 0.5 uCi, iv after 10 mins; format: ADME, organism-based; settings: in vivo; in short: as §1
Intestine [34] = assay: Biodistribution in ddY mouse intestine at 0.5 uCi, iv after 30 mins; format: ADME, organism-based; settings: in vivo, 0.5 h; in short: as §1
Liver [35] = assay: Biodistribution in ddY mouse liver at 0.5 uCi, iv after 30 mins; format: ADME, organism-based; settings: in vivo, 0.5 h; in short: as §1
Liver [36] = assay: Biodistribution in ddY mouse liver at 0.5 uCi, iv after 60 mins; format: ADME, organism-based; settings: in vivo, 1 h; in short: as §1
Stomach [37] = assay: Biodistribution in ddY mouse stomach at 0.5 uCi, iv after 10 mins; format: ADME, organism-based; settings: in vivo; in short: as §1

- Ki [1]: 15.4 nM
Structure (SMILES): CN(C)c1ccc(-c2nc(-c3ccc(I)cc3)no2)cc1

- Drug uptake (Intestine [2]): 3.53 % ID/g
- Drug uptake (Brain [3]): 2.06 % ID/g
- Drug uptake (Stomach [4]): 3.16 % ID/organ
- Drug uptake (Spleen [5]): 3.62 % ID/g
- Drug uptake (Kidney [6]): 6.22 % ID/g
- Drug uptake (Stomach [7]): 2.46 % ID/organ
- Drug uptake (Spleen [8]): 4.41 % ID/g
- Drug uptake (Intestine [9]): 8.21 % ID/g
- Drug uptake (Heart [10]): 11.3 % ID/g
- Drug uptake (Intestine [11]): 1.7 % ID/g
- Drug uptake (Pancreas [12]): 4.94 % ID/g
- Drug uptake (Heart [13]): 1.35 % ID/g
- Drug uptake (Blood [14]): 1.12 % ID/g
- Drug uptake (Blood [15]): 1.23 % ID/g
- Drug uptake (Pancreas [16]): 2.84 % ID/g
- Drug uptake (Kidney [17]): 8.77 % ID/g
- Drug uptake (Blood [18]): 1.96 % ID/g
- Drug uptake (Pancreas [19]): 1.45 % ID/g
- Drug uptake (Liver [20]): 9.35 % ID/g
- Drug uptake (Brain [21]): 2.82 % ID/g
- Drug uptake (Blood [22]): 1.63 % ID/g
- Drug uptake (Pancreas [23]): 4.55 % ID/g
- Drug uptake (Stomach [24]): 0.62 % ID/organ
- Drug uptake (Liver [25]): 11.92 % ID/g
- Drug uptake (Heart [26]): 1.84 % ID/g
- Drug uptake (Spleen [27]): 2.13 % ID/g
- Drug uptake (Heart [28]): 4.44 % ID/g
- Drug uptake (Kidney [29]): 2.95 % ID/g
- Drug uptake (Kidney [30]): 3.85 % ID/g
- Drug uptake (Brain [31]): 2.01 % ID/g
- Drug uptake (Spleen [32]): 1.34 % ID/g
- Drug uptake (Brain [33]): 2.76 % ID/g
- Drug uptake (Intestine [34]): 6.62 % ID/g
- Drug uptake (Liver [35]): 6.13 % ID/g
- Drug uptake (Liver [36]): 4.44 % ID/g
- Drug uptake (Stomach [37]): 1.64 % ID/organ
Structure (SMILES): COc1ccc(-c2nc(-c3ccc([125I])cc3)no2)cc1

- Ki [1]: 14.3 nM
Structure (SMILES): CNc1ccc(-c2nc(-c3ccc(I)cc3)no2)cc1

- Ki [1]: 14.2 nM
Structure (SMILES): Nc1ccc(-c2nc(-c3ccc(I)cc3)no2)cc1
